Cytotoxicity data for 71 compounds are collected here from ChEMBL document CHEMBL4513216, “Probing the Open Global Health Chemical Diversity Library for Multistage-Active Starting Points for Next-Generation Antimalarials” (ACS Infect Dis, 2020).

A short description of this data set: Toxicity liver stage against HepG2, at 10uM. Format: cell-based. Also on record: test concentration 10 uM, cell line HepG2-A16-CD81EGFP. The settings on record: human, HepG2-A16-CD81EGFP cells; read-out: INHIBITION
The method in brief:
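Uninfected HepG2-A16-CD81EGFP cells, 3 × 10^3 per well, 1536-well, plated on prespotted compound at 10 μM final, parasite-free screening media added to match infected plates; puromycin 10 μM positive, DMSO 0.5% negative; run in parallel with 48 h PbLuc assay at 37 °C, 5% CO2; viability by CellTiter-Glo luminescence, normalized to controls.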
As to `Cc1nnc2ccc(N3CCN(Cc4nccn4C)CC3)nn12`, the cytotoxicity at 10 µM came out at 13.3%.

Take `COCc1noc(CCNC(=O)c2cc(C)c(C)[nH]c2=O)n1`: the cytotoxicity at 10 µM is -4.71%.

With `CC(C)n1ccnc1CN1C(=O)OC[C@@H]1c1ccccc1`, the cytotoxicity at 10 µM was -8.48%.

In the case of `CCn1cnnc1CNC(=O)N1CCN(Cc2ccsc2)CC1`, the cytotoxicity at 10 µM is -15.4%.

Consider `Cc1cc(CC(=O)N2CCc3cc(Br)sc3C2)n[nH]1`, for which the cytotoxicity at 10 µM turned out to be 10.2%.

As to `Cc1ncsc1-c1nnc(C2CCN(Cc3cccc(F)c3F)CC2)o1`, the cytotoxicity at 10 µM is -15.8%.

On to `CN(C(=O)CNC(=O)CC(C)(C)C)C1CCN(c2ccccn2)CC1`, for which the cytotoxicity at 10 µM is 13.9%.

As to `O=C(Cn1c(=O)oc2ccccc21)N1Cc2cncnc2C1`, the cytotoxicity at 10 µM was -0.0603%.

In the case of `CN(C)C(=O)Cc1ccc(NC(=O)NC2CC2)cc1`, the cytotoxicity at 10 µM is 6.13%.

Take `CC(C)C[C@@H]1N[C@H](C(=O)NC(C)C)Cc2c[nH]c3cccc1c23`: the cytotoxicity at 10 µM is 7.37%.

As to `Cc1nc(CNC(C(=O)N2CCOCC2)C(C)C)no1` (stereo unspecified), the cytotoxicity at 10 µM was 5.76%.

`CN(CCc1ccccn1)C(=O)Cn1cc(-c2ccccc2)nn1`: the cytotoxicity at 10 µM was found to be 0.788%.

Consider `CC(=O)N1CCCC2(CN(Cc3ccc(C)s3)CCO2)C1` (stereo unspecified), for which the cytotoxicity at 10 µM came to 0.102%.

Take `CC(C)COCC(NC(=O)Cc1ccn[nH]1)c1ccco1` (stereo unspecified): the cytotoxicity at 10 µM is -1.53%.

Take `O=C1CC[C@H]2[C@H](CCN2C(=O)C2CCCO2)N1Cc1ccncc1` (stereo partly specified): the cytotoxicity at 10 µM turned out to be 0.898%.

Consider `CN(C)c1ncc(CNC(=O)Nc2ccccc2F)n1C`, for which the cytotoxicity at 10 µM is -46.9%.

With `COC(=O)C1CCN(C(=O)Cn2ccc(-c3ccc(F)cc3)n2)CC1`, the cytotoxicity at 10 µM was -5.31%.

With `COc1ccccc1N(C)Cc1nc2c(cnn2C)c(=O)[nH]1`, the cytotoxicity at 10 µM is -8.48%.

Consider `Cc1cc(C)n(CC2CCCN2C(=O)c2ccc3c(c2)COC3)n1` (stereo unspecified), for which the cytotoxicity at 10 µM is 1.85%.

As for `O=C(Nc1ccccc1OCCc1ccccn1)N1CC[C@@H](O)C1`, the cytotoxicity at 10 µM was found to be 4.4%.

On to `O=C(Nc1cnc(C2CC2)nc1)N1CCCC1`, for which the cytotoxicity at 10 µM was -14.9%.

For `CO[C@@H]1CCN(S(=O)(=O)c2cn(C)cn2)[C@H]1Cc1ccncc1`, the cytotoxicity at 10 µM was determined as 4.05%.

Consider `O=C(NCC(=O)N1CCCCC1)c1ccoc1`, for which the cytotoxicity at 10 µM is -6.07%.

With `CCc1ncncc1C(=O)N1CCN(Cc2c(C)noc2C)CC1`, the cytotoxicity at 10 µM is -13.8%.

For `NC(=O)CN(CC1CCOC1)C1CC1` (stereo unspecified), the cytotoxicity at 10 µM is -14%.

For the compound `c1cc(CN2CC[C@H]3CO[C@H](CN4CCOCC4)[C@H]3C2)cs1`, the cytotoxicity at 10 µM is 4.91%.

`COc1ccc(CN2CCCC2)cc1Oc1ccc2c(c1)CC(CN)O2` (stereo unspecified): the cytotoxicity at 10 µM is -10.5%.

As to `CCN(CC)CC1CCN(Cc2ccn(C)c(=O)c2)CC1`, the cytotoxicity at 10 µM was -14.7%.

Consider `COCCN(Cc1ccco1)Cc1nc(-c2ccccc2C)no1`, for which the cytotoxicity at 10 µM worked out at 6.72%.

For the compound `Cc1cc(C)n(CC2CCCCN2C(=O)c2ccc3c(c2)COC3)n1` (stereo unspecified), the cytotoxicity at 10 µM is -24.4%.

As for `CCN1CCC(CNC(=O)C2(c3cccc(C)c3)CC2)C1` (stereo unspecified), the cytotoxicity at 10 µM is 1.42%.

For `O=C(NCCNc1ncccn1)NCCc1c(F)cccc1F`, the cytotoxicity at 10 µM is 7.49%.

For `O=C(COCC(=O)N(c1ccccc1)c1ccccc1)N1CCCCC1`, the cytotoxicity at 10 µM worked out at 2.33%.

Turning to `N#Cc1ccc(C(=O)NCC2(N3CCOCC3)CCCC2)nc1`, the cytotoxicity at 10 µM was 8.96%.

On to `COCCN1CC2(CCN(C(=O)c3ccno3)CC2)c2ccccc21`, for which the cytotoxicity at 10 µM stood at 0.729%.

For the compound `COc1cc(N2CC[C@@H]3OCCN(C)[C@H]3CC2)ncn1`, the cytotoxicity at 10 µM was -96.6%.

In the case of `Cc1csc(NC(=O)c2cnc(C3CCCN3)cn2)n1` (stereo unspecified), the cytotoxicity at 10 µM is -41%.

On to `COc1ccc(Cl)cc1CS(=O)(=O)Cc1noc(C)n1`, for which the cytotoxicity at 10 µM turned out to be 2.32%.

`O=C(c1ccc[nH]1)N1CC[C@@H](OCC2CC2)[C@@H]1Cc1cccnc1`: the cytotoxicity at 10 µM was found to be 0.878%.

For `Cc1cc(CN2CCC(CNC(=O)CN3CCCCCC3)C2)[nH]n1` (stereo unspecified), the cytotoxicity at 10 µM is -131%.

On to `N#Cc1ccccc1C(=O)N1C[C@@H](CN2CCCCCC2)[C@@H](CO)C1`, for which the cytotoxicity at 10 µM came out at 1.1%.

`NC(=O)C1CCN(CCc2ccc(NCc3ccsc3)cc2)CC1`: the cytotoxicity at 10 µM amounted to 0.867%.

As to `Cc1ccc(C(C)NC(=O)N2CCN(C(=O)CC(F)(F)F)CC2)o1` (stereo unspecified), the cytotoxicity at 10 µM amounted to 43.3%.

For `Cc1cccc2cc(CN3CCC(N4CCOCC4)CC3)c(=O)[nH]c12`, the cytotoxicity at 10 µM was -12%.

Take `COc1ccccc1C1(CNc2cn[nH]c(=O)c2Cl)CCOCC1`: the cytotoxicity at 10 µM amounted to 0.152%.

For `Cc1cc(C)n(CCC(=O)N2CCCC(c3nc(C(C)C)no3)C2)n1` (stereo unspecified), the cytotoxicity at 10 µM was determined as 8.27%.

For the compound `CC(C)(C)c1cc(C[C@H]2CNCC[C@H]2CC(=O)NC2CCCCC2)no1`, the cytotoxicity at 10 µM came to 2.82%.

With `CN(C)c1ccc(C(=O)N2CCN(CC(O)C(C)(C)C)CC2)nn1` (stereo unspecified), the cytotoxicity at 10 µM was -19.2%.

Regarding `Cc1ccc(CN2C[C@H](C(=O)N3CCCCO3)[C@@H]3CCO[C@@H]3C2)o1`, the cytotoxicity at 10 µM was found to be 9.46%.

For the compound `Cc1ncc(CNC(=O)N(C)Cc2ccc([S+](C)[O-])cc2)s1` (stereo unspecified), the cytotoxicity at 10 µM amounted to 9.35%.

In the case of `Cc1ccc2c(c1)OCCCC2NCc1nccn1Cc1ccccc1` (stereo unspecified), the cytotoxicity at 10 µM is -9.4%.

With `CS(=O)(=O)N1CCc2c(cccc2NC(=O)Nc2ccccn2)C1`, the cytotoxicity at 10 µM is -6%.

`COc1cccc(C(=O)NC(CC(=O)O)c2cccs2)c1OC` (stereo unspecified): the cytotoxicity at 10 µM is -8.66%.

For the compound `Cc1cc2[nH]c(CN3CCCCC3c3cccc(F)c3)cc(=O)n2n1` (stereo unspecified), the cytotoxicity at 10 µM was 1.29%.

As to `O=C(NCC1CCC2(CCNCC2)CO1)c1ccno1` (stereo unspecified), the cytotoxicity at 10 µM turned out to be 12.5%.

Regarding `Cc1nc(C)n(CC2CCCN2c2ncnc3c2CCC3)n1` (stereo unspecified), the cytotoxicity at 10 µM came to 8.03%.

Turning to `O=C(c1ccc(-n2ccnc2)cc1)N1CCCC(n2ccnc2)C1` (stereo unspecified), the cytotoxicity at 10 µM is -21.1%.

In the case of `Cc1nc2cc(F)cc(C(=O)N3CCN(CCO)CC3)c2nc1C`, the cytotoxicity at 10 µM was -3.31%.

Turning to `NS(=O)(=O)c1cnn(-c2ccc(NC(=O)C3CCCCC3)cn2)c1`, the cytotoxicity at 10 µM was determined as 2.27%.

On to `CCN(CC1CCOC1)C(=O)c1cnc2onc(C)c2c1` (stereo unspecified), for which the cytotoxicity at 10 µM is -10.4%.

Consider `CCc1ncc2c(n1)CN(CC(=O)Nc1cccnc1)CC2`, for which the cytotoxicity at 10 µM is -1.1%.

For the compound `COCCN1C(=O)[C@]2(CC[C@@H]3CN(C(=O)NCC(C)C)C[C@@H]32)N=C1C`, the cytotoxicity at 10 µM is -11.8%.

As to `Cc1nn(CCC#N)c(C)c1CCC(=O)N(C)C`, the cytotoxicity at 10 µM is -7.33%.

Turning to `CC(C)N1CCCC2(CCN(c3nccc(C(F)(F)F)n3)C2)C1=O` (stereo unspecified), the cytotoxicity at 10 µM came to 11.4%.

Regarding `CN(CC1Cc2ccccc2CN1C)C(=O)CSc1ccccn1` (stereo unspecified), the cytotoxicity at 10 µM was -1.32%.

On to `CCc1nccn1CCC(=O)N1CC[C@@H](c2sccc2C)[C@H](O)C1`, for which the cytotoxicity at 10 µM was -6.04%.

Turning to `CC1c2ncc(CNC(=O)C3CC3)n2CCN1Cc1nccs1` (stereo unspecified), the cytotoxicity at 10 µM was -5.43%.

With `Cc1ccc(CNC(=O)Cn2nc(-c3ccc(F)cc3)oc2=O)cc1F`, the cytotoxicity at 10 µM is -5.86%.

Take `CS(=O)(=O)NC(=O)c1nnn(-c2ccccc2)c1C1CC1`: the cytotoxicity at 10 µM was -7.09%.

Turning to `Cc1cc(C)n(CC(C)NC(=O)C(C)(C)c2ccccc2F)n1` (stereo unspecified), the cytotoxicity at 10 µM is -2.58%.

Regarding `CCOc1cccc2c1OCC(C(=O)NS(=O)(=O)Cc1ccccc1)=C2`, the cytotoxicity at 10 µM was -7.22%.
